Experimental data from different studies.
Protocols differ between the studies behind these lines.
Target: Tyrosine-protein kinase Fer (FER, Homo sapiens, UniProt P16591)

SMILES	effect on	method	tested at	remaining binding
CO[C@H]1CC[C@H](CNc2ccc(S(=O)(=O)NC(=O)c3ccc(N4CCN(CC5=C(c6ccc(Cl)cc6)CC(C)(C)CC5)CC4)cc3Oc3cnc4[nH]ccc4c3)cc2[N+](=O)[O-])CC1	cell-free assay	competition with immobilised ligand	1 µM	67%
Cc1cnc(Nc2ccc(C(=O)N3CCC(N4CCCC4)CC3)cc2)nc1-c1cc2ccccc2s1	binding	competition with immobilised ligand	1 µM	84%
N[C@H]1CCN(c2nccc(-c3cnn4ncccc34)n2)C1	binding		1 µM	97%
C=CC(=O)N1CCC(C(=O)NCC(=O)N2CCN(c3nc(-c4cnc(N)nc4C(F)F)nc(N4CCOCC4)n3)CC2)CC1	binding	competition with immobilised ligand	1 µM	87%
Cc1cnn2ncc(-c3ccnc(N(C)C)n3)c2c1	binding		1 µM	92%
CC(=O)C1=C(C)N(c2cccc(C(F)(F)F)c2)C(=O)N[C@@H]1c1ccc(C#N)nc1	cell-free assay	competition with immobilised ligand	1 µM	96.9%
CN(c1nccc(-c2cnn3ncccc23)n1)C1CC1	binding		1 µM	100%
CC(=O)N1CCC(c2ccc(C(=O)NC(=N)N)cc2C(F)(F)F)CC1	cell-free assay	competition with immobilised ligand	1 µM	96%
C[C@H]1CCN(c2nccc(-c3cnn4ncccc34)n2)C1	binding		1 µM	93%
c1cncc(-c2cccc(Nc3nccc(NC4CCCCC4)n3)c2)c1	binding	competition with immobilised ligand	10 µM	83%
COc1ccc2cc(OCC3(C(=O)O)CN(C(=O)c4ccc(F)cc4)C3)ccc2c1	cell-free assay	competition with immobilised ligand	1 µM	74%
O=C(c1ccc(Nc2nccc(-c3cc4ccccc4s3)n2)cc1)N1CCC(N2CCCC2)CC1	binding	competition with immobilised ligand	1 µM	100%
CCN1CCN(Cc2ccc(C(=O)Nc3ccc(C)c(Oc4ccc5c(c4)CC(=O)N5)c3)cc2C(F)(F)F)CC1	binding	competition with immobilised ligand	1 µM	100%
COc1cnc(Nc2cccc(S(N)(=O)=O)c2)nc1N1CCN(c2ccccc2)CC1	binding	competition with immobilised ligand	1 µM	100%
O=C(Nc1c[nH]nc1C(=O)NC1CCNCC1)c1cc(F)cc(F)c1	binding	competition with immobilised ligand	1 µM	100%
CCC(=O)N[C@H]1CC[C@@H](C(=O)N(C)c2ccc(-c3nc4ccccc4o3)cc2)C1	cell-free assay	competition with immobilised ligand	1 µM	90%
C[C@@H](c1ccc(-n2cnc3c(N)ncnc32)cc1)N1CCc2nn(C)c(Cc3ccccc3)c2C1=O	binding	competition with immobilised ligand	0.1 µM	100%
CC1CCCN1c1nccc(-c2cnn3ncccc23)n1 (stereo not drawn)	binding		1 µM	100%
O=C(NCCCN1CCOCC1)c1ccc(Nc2ncc(Cl)c(-c3ccc(Cl)s3)n2)cc1	binding	competition with immobilised ligand	1 µM	86%
CS(=O)(=O)c1cc(C2(NC(=O)c3cncc4c3cnn4-c3ccc(F)cc3)CC2)ccn1	cell-free assay	competition with immobilised ligand	1 µM	100%
c1cnn2ncc(-c3ccnc(N4CCC45COC5)n3)c2c1	binding		1 µM	91%
